Data reported in ChEMBL document CHEMBL4351026, “Antifungal activity, mode of action variability, and subcellular distribution of coumarin-based antifungal azoles” (Eur J Med Chem, 2019).
≈ marks a conversion by molar mass, not a printed value. Calls of active or inactive are those of the source. The rule behind the calls is not given here.

Experiments:
Nakaseomyces glabratus [1] = assay: Antifungal activity against Candida glabrata ATCC 66032 assessed as reduction in fungal cell growth incubated for 24 hrs by MTT based broth double dilution method; type: functional; settings: ATCC 66032, 24 h
Method in brief: (§1)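 Broth double-dilution in Casitone broth. Starter cultures were grown 24 or 48 h at 37 °C, 5% CO₂, diluted 1:100, and added to serial two-fold dilutions at 64 to 0.007 µg/mL. Final inoculum was 5 x 10^4 to 5 x 10^5 CFU/mL; DMSO was 0.0012–1.3%. Plates were incubated at 37 °C, 5% CO₂, then MTT was added for 2 h. MIC followed CLSI M27-A3. Triplicates, two independent experiments.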

Candida albicans [2] = assay: Antifungal activity against Candida albicans P-87 assessed as reduction in fungal cell growth incubated for 24 hrs by MTT based broth double dilution method; type: functional; settings: P-87, 24 h; method in brief: as §1
Candida dubliniensis = assay: Antifungal activity against Candida dubliniensis T-99 assessed as reduction in fungal cell growth incubated for 24 hrs by MTT based broth double dilution method; type: functional; settings: T-99, 24 h; method in brief: as §1
Candida parapsilosis [3] = assay: Antifungal activity against Candida parapsilosis ATCC 22019 assessed as reduction in fungal cell growth incubated for 24 hrs by MTT based broth double dilution method; type: functional; settings: Lodderomyces parapsilosis, ATCC 22019, 24 h; method in brief: as §1
[4] = system: Meyerozyma guilliermondii; assay: Antifungal activity against Candida guilliermondii T-47 assessed as reduction in fungal cell growth incubated for 24 hrs by MTT based broth double dilution method; type: functional; settings: T-47, 24 h; method in brief: as §1
Candida parapsilosis [5] = assay: Antifungal activity against Candida parapsilosis ATCC 90018 assessed as reduction in fungal cell growth incubated for 24 hrs by MTT based broth double dilution method; type: functional; settings: Lodderomyces parapsilosis, ATCC 90018, 24 h; method in brief: as §1
Nakaseomyces glabratus [6] = assay: Antifungal activity against Candida glabrata 192 assessed as reduction in fungal cell growth incubated for 24 hrs by MTT based broth double dilution method; type: functional; settings: Nakaseomyces glabratus, 192, 24 h; method in brief: as §1
Candida albicans [7] = assay: Antifungal activity against Candida albicans SN152 assessed as reduction in fungal cell growth incubated for 24 hrs by MTT based broth double dilution method; type: functional; settings: SN152, 24 h; method in brief: as §1
Candida albicans [8] = assay: Antifungal activity against Candida albicans ATCC 90028 assessed as reduction in fungal cell growth incubated for 24 hrs by MTT based broth double dilution method; type: functional; settings: ATCC 90028, 24 h; method in brief: as §1
Nakaseomyces glabratus [9] = assay: Antifungal activity against Candida glabrata ATCC 2001 assessed as reduction in fungal cell growth incubated for 24 hrs by MTT based broth double dilution method; type: functional; settings: ATCC 2001, 24 h; method in brief: as §1
Candida albicans [10] = assay: Antifungal activity against Candida albicans ATCC 90028 assessed as reduction in fungal cell growth incubated for 48 hrs by MTT based broth double dilution method; type: functional; settings: ATCC 90028, 48 h; method in brief: as §1
Nakaseomyces glabratus [11] = assay: Antifungal activity against Candida glabrata ATCC 66032 assessed as reduction in fungal cell growth incubated for 48 hrs by MTT based broth double dilution method; type: functional; settings: ATCC 66032, 48 h; method in brief: as §1
Nakaseomyces glabratus [12] = assay: Antifungal activity against Candida glabrata 192 assessed as reduction in fungal cell growth incubated for 48 hrs by MTT based broth double dilution method; type: functional; settings: Nakaseomyces glabratus, 192, 48 h; method in brief: as §1
Candida albicans [13] = assay: Antifungal activity against Candida albicans SN152 assessed as reduction in fungal cell growth incubated for 48 hrs by MTT based broth double dilution method; type: functional; settings: SN152, 48 h; method in brief: as §1
Candida albicans [14] = assay: Antifungal activity against ERG11/ERG3 knocked out Candida albicans SN152 assessed as zone of inhibition at 25 ug […] by disk diffusion method; type: functional, organism-based
Candida albicans [15] = assay: Antifungal activity against Candida albicans SN152 assessed as zone inhibition at 25 ug incubated for 24 hrs by disk diffusion method; type: functional, organism-based
Method in brief: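 Strains were streaked on YPD agar and grown at 30 °C: 24 h for parental SN152, 48 h for the erg11ΔΔ erg3ΔΔ mutant. Colonies were suspended in PBS and adjusted to OD 0.02 (SN152) or 0.03 (mutant), then spread on Casitone plates. A 6-mm disk loaded with 25 µg compound was placed centrally. Plates were incubated at 30 °C and photographed after 24 h.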

[16] = Cytotoxicity against human HEK293T cells assessed as reduction in cell viability at 5 to 50 uM incubated for 24 hrs by XTT assay relative to control; type: cell-based, HEK-293T; settings: HEK293T cells, read-out: INH
Method in brief: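 HEK-293T cells were grown in DMEM with 10% FBS, 1% NEAA, 1% pyruvate and pen-strep-nystatin at 37 °C and 5% CO2. 7000 cells/well were seeded on poly-D-lysine-coated wells. After 24 h the medium was renewed and compounds were added at 5–50 µM from 1 mM stocks in 10% DMSO/0.3% Tween/PBS. After 24 h, XTT was added for 2 h at 37 °C, with absorbance read at 475 nm (reference 660 nm).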

HEK-293T = assay: Cytotoxicity against human HEK293T cells assessed as reduction in cell viability at 5 to 50 uM incubated for 24 hrs by XTT assay; type: cell-based
Method in brief: (§2)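 HEK-293T were grown in DMEM with 10% FBS; HepG2 in RPMI with 15% FBS; both at 37 °C, 5% CO₂. Cells (4000 HepG2 or 7000 HEK-293T per well) were seeded on poly-D-lysine wells. After 24 h the medium was renewed and compounds added at 5–50 µM from 1 mM stocks in 10% DMSO/0.3% Tween/PBS. After 24 h more, XTT was added for 2 h at 37 °C; absorbance was read at 475 nm against 660 nm reference.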

HepG2 = assay: Cytotoxicity against human HepG2 cells assessed as reduction in cell viability at 5 to 50 uM incubated for 24 hrs by XTT assay; type: cell-based; settings: hepg2, 24 h; method in brief: as §2
[17] = Cytotoxicity against human HepG2 cells assessed as reduction in cell viability at 5 to 50 uM incubated for 24 hrs by XTT assay relative to control; type: cell-based; settings: read-out: INH
Method in brief: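 HepG2 cells were maintained in RPMI with 15% FBS, 1% NEAA, 1% pyruvate and pen-strep-nystatin at 37 °C and 5% CO2. 4000 cells/well were plated on poly-D-lysine coating and given fresh medium after 24 h. Compounds were dosed at 5–50 µM from 1 mM stocks in 10% DMSO/0.3% Tween/PBS and incubated 24 h. Viability was read by XTT (2 h, 37 °C) at 475 nm against 660 nm.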

MIC (Candida albicans [2])	MIC (Candida dubliniensis)	MIC (Candida parapsilosis [3])	MIC [4]	MIC (Candida parapsilosis [5])	MIC (Nakaseomyces glabratus [6])	MIC (Candida albicans [7])	MIC (Candida albicans [8])	MIC (Nakaseomyces glabratus [9])	Compound	MIC (Nakaseomyces glabratus [1])	MIC (Candida albicans [10])	MIC (Nakaseomyces glabratus [11])	MIC (Nakaseomyces glabratus [12])	MIC (Candida albicans [13])	inhibition zone (IZ) (Candida albicans [14])	inhibition zone (IZ) (Candida albicans [15])	cytotoxicity at 24 h, up to 50 µM [16]	Activity (HEK-293T)	Activity (HepG2)	cytotoxicity at 24 h, up to 50 µM [17]
2000 ng/mL (≈ 4.39 µM)	> 64 µg/mL	> 64 µg/mL	> 64 µg/mL	2 µg/mL (≈ 4.39 µM)	> 64 µg/mL	4000 ng/mL (≈ 8.78 µM)	1000 ng/mL (≈ 2.2 µM)	> 64 µg/mL	COc1ccc2cc(C(=O)NCC(O)(Cn3cncn3)c3ccc(F)cc3F)c(=O)[nH]c2c1 (racemic)	> 64 µg/mL	–	–	–	–	–	–	–	–	–	–
125 ng/mL (≈ 0.274 µM)	4 µg/mL (≈ 8.76 µM)	2 µg/mL (≈ 4.38 µM)	1 µg/mL (≈ 2.19 µM)	0.25 µg/mL (≈ 0.548 µM)	4 µg/mL (≈ 8.76 µM)	500 ng/mL (≈ 1.1 µM)	250 ng/mL (≈ 0.548 µM)	8 µg/mL (≈ 17.5 µM)	COc1ccc2cc(C(=O)NCC(O)(Cn3cncn3)c3ccc(F)cc3F)c(=O)oc2c1 (racemic)	32 µg/mL (≈ 70.1 µM)	–	–	–	–	–	–	–	–	–	–
125 ng/mL (≈ 0.293 µM)	0.5 µg/mL (≈ 1.17 µM)	2 µg/mL (≈ 4.69 µM)	1 µg/mL (≈ 2.35 µM)	0.25 µg/mL (≈ 0.586 µM)	1 µg/mL (≈ 2.35 µM)	250 ng/mL (≈ 0.586 µM)	250 ng/mL (≈ 0.586 µM)	4 µg/mL (≈ 9.38 µM)	O=C(NCC(O)(Cn1cncn1)c1ccc(F)cc1F)c1cc2ccccc2oc1=O (racemic)	1 µg/mL (≈ 2.35 µM)	–	–	–	–	–	–	–	–	–	–
7 ng/mL (≈ 0.0203 µM)	0.007 µg/mL (≈ 0.0203 µM)	0.007 µg/mL (≈ 0.0203 µM)	0.007 µg/mL (≈ 0.0203 µM)	0.007 µg/mL (≈ 0.0203 µM)	0.06 µg/mL (≈ 0.174 µM)	7 ng/mL (≈ 0.0203 µM)	7 ng/mL (≈ 0.0203 µM)	0.5 µg/mL (≈ 1.45 µM)	Clc1ccccc1C(c1ccccc1)(c1ccccc1)n1ccnc1 [CLOTRIMAZOLE]	–	7 ng/mL (≈ 0.0203 µM)	–	0.25 µg/mL (≈ 0.725 µM)	7 ng/mL (≈ 0.0203 µM)	–	–	–	–	–	–

Compound	MIC (Candida albicans [2])	MIC (Candida dubliniensis)	MIC (Candida parapsilosis [3])	MIC [4]	MIC (Candida parapsilosis [5])	MIC (Nakaseomyces glabratus [6])	MIC (Candida albicans [7])	MIC (Candida albicans [8])	MIC (Nakaseomyces glabratus [9])	MIC (Nakaseomyces glabratus [1])	MIC (Candida albicans [10])	MIC (Nakaseomyces glabratus [11])	MIC (Nakaseomyces glabratus [12])	MIC (Candida albicans [13])	inhibition zone (IZ) (Candida albicans [14])	inhibition zone (IZ) (Candida albicans [15])	cytotoxicity at 24 h, up to 50 µM [16]	Activity (HEK-293T)	Activity (HepG2)	cytotoxicity at 24 h, up to 50 µM [17]
CCC(C)n1ncn(-c2ccc(N3CCN(c4ccc(OCC5COC(Cn6cncn6)(c6ccc(Cl)cc6Cl)O5)cc4)CC3)cc2)c1=O (racemic) [ITRACONAZOLE]	7 ng/mL (≈ 0.00992 µM)	0.06 µg/mL (≈ 0.085 µM)	0.03 µg/mL (≈ 0.0425 µM)	0.03 µg/mL (≈ 0.0425 µM)	0.007 µg/mL (≈ 0.00992 µM)	0.125 µg/mL (≈ 0.177 µM)	7 ng/mL (≈ 0.00992 µM)	7 ng/mL (≈ 0.00992 µM)	1 µg/mL (≈ 1.42 µM)	1 µg/mL (≈ 1.42 µM)	7 ng/mL (≈ 0.00992 µM)	> 64 µg/mL	0.125 µg/mL (≈ 0.177 µM)	7 ng/mL (≈ 0.00992 µM)	–	–	–	–	–	–
Clc1ccc(COC(Cn2ccnc2)c2ccc(Cl)cc2Cl)c(Cl)c1 (stereo not given) [MICONAZOLE]	7 ng/mL (≈ 0.0168 µM)	0.06 µg/mL (≈ 0.144 µM)	0.003 µg/mL (≈ 0.00721 µM)	0.06 µg/mL (≈ 0.144 µM)	0.06 µg/mL (≈ 0.144 µM)	0.06 µg/mL (≈ 0.144 µM)	7 ng/mL (≈ 0.0168 µM)	7 ng/mL (≈ 0.0168 µM)	1 µg/mL (≈ 2.4 µM)	2 µg/mL (≈ 4.81 µM)	15 ng/mL (≈ 0.036 µM)	4 µg/mL (≈ 9.61 µM)	0.125 µg/mL (≈ 0.3 µM)	15 ng/mL (≈ 0.036 µM)	Active	Active	–	–	–	–
CC[C@@H]([C@H](C)O)n1ncn(-c2ccc(N3CCN(c4ccc(OC[C@@H]5CO[C@@](Cn6cncn6)(c6ccc(F)cc6F)C5)cc4)CC3)cc2)c1=O [POSACONAZOLE]	7 ng/mL (≈ 0.00999 µM)	0.03 µg/mL (≈ 0.0428 µM)	0.03 µg/mL (≈ 0.0428 µM)	0.03 µg/mL (≈ 0.0428 µM)	0.015 µg/mL (≈ 0.0214 µM)	0.125 µg/mL (≈ 0.178 µM)	7 ng/mL (≈ 0.00999 µM)	7 ng/mL (≈ 0.00999 µM)	1 µg/mL (≈ 1.43 µM)	1 µg/mL (≈ 1.43 µM)	7 ng/mL (≈ 0.00999 µM)	> 64 µg/mL	0.125 µg/mL (≈ 0.178 µM)	7 ng/mL (≈ 0.00999 µM)	–	–	< 40%	Toxic	Toxic	< 40%
